From ChEMBL document CHEMBL3091371, “Cytotoxic and antibacterial marfuraquinocins from the deep South China Sea-derived Streptomyces niveus SCSIO 3406” (J Nat Prod, 2013)
≈ marks a conversion by molar mass, not a printed value.

Columns and labels:
Staphylococcus aureus [1] = assay: Antibacterial activity against methicillin-resistant Staphylococcus aureus clinical isolate shhs-A1 by broth microdilution method; type: functional
Method in brief: (§1)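 Broth microdilution; MIC read as the lowest concentration giving complete growth inhibition in microdilution wells by unaided eye. Clinical isolates from Shanghai Huashan Hospital. Ampicillin and kanamycin as antibacterial controls. Results in μg/mL.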

Escherichia coli = assay: Antibacterial activity against Escherichia coli ATCC 25922 by broth microdilution method; type: functional
Micrococcus luteus = assay: Antibacterial activity against Micrococcus luteus by broth microdilution method; type: functional
MCF7 = assay: Cytotoxicity against human MCF7 cells after 72 hrs by SRB assay; type: functional, cell-based; conditions: MCF7, 72 h
Method in brief: (§2)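 Human tumour lines are tested by sulforhodamine B (SRB) staining. Cisplatin (DDP) is the positive control. IC50 is reported in μM as mean ± deviation.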

[2] = test system: Staphylococcus epidermidis; assay: Antibacterial activity against methicillin-resistant Staphylococcus epidermidis clinical isolate shhs-E1 by broth microdilution method; type: functional; method in brief: as §1
Acinetobacter baumannii = assay: Antibacterial activity against Acinetobacter baumannii ATCC 19606 by broth microdilution method; type: functional
NCI-H460 = assay: Cytotoxicity against human NCI-H460 cells after 72 hrs by SRB assay; type: functional, cell-based; conditions: NCI-H460, 72 h; method in brief: as §2
HepG2 = assay: Cytotoxicity against human HepG2 cells after 72 hrs by SRB assay; type: functional, cell-based; conditions: HepG2, 72 h; method in brief: as §2
[3] = Antibacterial activity against Aeromonas hydrophila ATCC 7966 by broth microdilution method; type: functional, Aeromonas hydrophila subsp. hydrophila ATCC 7966
Staphylococcus aureus [4] = assay: Antibacterial activity against Staphylococcus aureus ATCC 29213 by broth microdilution method; type: functional
SF-268 = assay: Cytotoxicity against human SF268 cells after 72 hrs by SRB assay; type: functional, cell-based; conditions: SF-268, 72 h; method in brief: as §2

C=C1CCCC(C)(C)C1CC[C@@]1(C)c2c(O)cc3c(c2O[C@@H]1C)C(=O)C=C(OC)C3=O (some centres undefined)
MIC (Staphylococcus aureus [1]): > 128 mg/L
MIC (Escherichia coli): 128 mg/L (≈ 302 µM)
MIC (Micrococcus luteus): > 128 mg/L
IC50 (MCF7): 12.9 µM
MIC [2]: 64 mg/L (≈ 151 µM)
MIC (Acinetobacter baumannii): > 128 mg/L
IC50 (NCI-H460): 3.7 µM
IC50 (HepG2): 17.5 µM
MIC [3]: 128 mg/L (≈ 302 µM)
MIC (Staphylococcus aureus [4]): 8 mg/L (≈ 18.8 µM)
IC50 (SF-268): 26.7 µM

C=C1CCCC(C)(C)C1CC[C@]1(C)c2c(O)cc3c(c2O[C@@H]1C)C(=O)C=C(OC)C3=O (some centres undefined)
MIC (Staphylococcus aureus [1]): > 128 mg/L
MIC (Escherichia coli): 128 mg/L (≈ 302 µM)
MIC (Micrococcus luteus): > 128 mg/L
IC50 (MCF7): 18.7 µM
MIC [2]: 32 mg/L (≈ 75.4 µM)
MIC (Acinetobacter baumannii): > 128 mg/L
IC50 (NCI-H460): 18.8 µM
IC50 (HepG2): 18.5 µM
MIC [3]: 128 mg/L (≈ 302 µM)
MIC (Staphylococcus aureus [4]): 64 mg/L (≈ 151 µM)
IC50 (SF-268): 27.9 µM

C=C1CCCC(C)(C)C1CC[C@@]1(C)c2c(O)cc3c(c2O[C@@H]1CO)C(=O)C=C(OC)C3=O (some centres undefined)
MIC (Staphylococcus aureus [1]): > 128 mg/L
MIC (Escherichia coli): 128 mg/L (≈ 291 µM)
MIC (Micrococcus luteus): > 128 mg/L
IC50 (MCF7): 18.9 µM
MIC [2]: 8 mg/L (≈ 18.2 µM)
MIC (Acinetobacter baumannii): > 128 mg/L
IC50 (NCI-H460): 4.4 µM
IC50 (HepG2): 11.9 µM
MIC [3]: 128 mg/L (≈ 291 µM)
MIC (Staphylococcus aureus [4]): 8 mg/L (≈ 18.2 µM)
IC50 (SF-268): 17.9 µM

C=C1CCCC(C)(C)C1CC[C@]1(C)c2c(O)cc3c(c2O[C@@H]1CO)C(=O)C=C(OC)C3=O (some centres undefined)
MIC (Staphylococcus aureus [1]): > 128 mg/L
MIC (Escherichia coli): 128 mg/L (≈ 291 µM)
MIC (Micrococcus luteus): > 128 mg/L
IC50 (MCF7): 14.8 µM
MIC [2]: 8 mg/L (≈ 18.2 µM)
MIC (Acinetobacter baumannii): > 128 mg/L
IC50 (NCI-H460): 8.8 µM
IC50 (HepG2): 15.5 µM
MIC [3]: 128 mg/L (≈ 291 µM)
MIC (Staphylococcus aureus [4]): 8 mg/L (≈ 18.2 µM)
IC50 (SF-268): 18.3 µM

CC(C)=CCC/C(C)=C/COc1cccc2nc3c(O)cccc3nc12
MIC (Staphylococcus aureus [1]): > 128 mg/L
MIC (Escherichia coli): 128 mg/L (≈ 367 µM)
MIC (Micrococcus luteus): > 128 mg/L
IC50 (MCF7): 16.8 µM
MIC [2]: 128 mg/L (≈ 367 µM)
MIC (Acinetobacter baumannii): > 128 mg/L
IC50 (NCI-H460): 68.9 µM
IC50 (HepG2): 22.3 µM
MIC [3]: 64 mg/L (≈ 184 µM)
MIC (Staphylococcus aureus [4]): 128 mg/L (≈ 367 µM)
IC50 (SF-268): 10.2 µM

COc1cccc2nc3c(OC/C=C(\C)CCC=C(C)C)cccc3nc12
MIC (Staphylococcus aureus [1]): > 128 mg/L
MIC (Escherichia coli): 128 mg/L (≈ 353 µM)
MIC (Micrococcus luteus): > 128 mg/L
IC50 (MCF7): 21.9 µM
MIC [2]: 128 mg/L (≈ 353 µM)
MIC (Acinetobacter baumannii): > 128 mg/L
IC50 (NCI-H460): > 100 µM
IC50 (HepG2): 52.7 µM
MIC [3]: 128 mg/L (≈ 353 µM)
MIC (Staphylococcus aureus [4]): 128 mg/L (≈ 353 µM)
IC50 (SF-268): 30.4 µM

CC1(C)S[C@@H]2[C@H](NC(=O)[C@H](N)c3ccccc3)C(=O)N2[C@H]1C(=O)O [AMPICILLIN]
MIC (Staphylococcus aureus [1]): > 128 mg/L
MIC (Micrococcus luteus): 2 mg/L (≈ 5.72 µM)
MIC [2]: 2 mg/L (≈ 5.72 µM)
MIC (Acinetobacter baumannii): > 128 mg/L
MIC [3]: 128 mg/L (≈ 366 µM)
MIC (Staphylococcus aureus [4]): 0.5 mg/L (≈ 1.43 µM)

NC[C@H]1O[C@H](O[C@H]2[C@H](O)[C@@H](O[C@H]3O[C@H](CO)[C@@H](O)[C@H](N)[C@H]3O)[C@H](N)C[C@@H]2N)[C@H](O)[C@@H](O)[C@@H]1O [KANAMYCIN]
MIC (Staphylococcus aureus [1]): 0.5 mg/L (≈ 1.03 µM)
MIC (Escherichia coli): 0.5 mg/L (≈ 1.03 µM)
MIC (Micrococcus luteus): 0.5 mg/L (≈ 1.03 µM)
MIC [2]: 128 mg/L (≈ 264 µM)
MIC (Acinetobacter baumannii): 4 mg/L (≈ 8.26 µM)
MIC [3]: 0.5 mg/L (≈ 1.03 µM)
MIC (Staphylococcus aureus [4]): 0.5 mg/L (≈ 1.03 µM)
